Source: PubChem (Sanford-Burnham Center for Chemical Genomics)
FLuc stim CS – FLuc activators, initial screening, artefact control for FLuc-dependent activation tests, biochemical, ATPlite luminescence; 200,000 tested, under 10 active; activation factor at 10 µM; ATPlite luciferase biochemical, 10 min; 0 = ATP-free wells, 1 = DMSO control;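 active = luciferase activation factor, scaled between plate controls, of at least 2 with compound at 10 µM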
Target sequence (P08659 whole entry, looked up): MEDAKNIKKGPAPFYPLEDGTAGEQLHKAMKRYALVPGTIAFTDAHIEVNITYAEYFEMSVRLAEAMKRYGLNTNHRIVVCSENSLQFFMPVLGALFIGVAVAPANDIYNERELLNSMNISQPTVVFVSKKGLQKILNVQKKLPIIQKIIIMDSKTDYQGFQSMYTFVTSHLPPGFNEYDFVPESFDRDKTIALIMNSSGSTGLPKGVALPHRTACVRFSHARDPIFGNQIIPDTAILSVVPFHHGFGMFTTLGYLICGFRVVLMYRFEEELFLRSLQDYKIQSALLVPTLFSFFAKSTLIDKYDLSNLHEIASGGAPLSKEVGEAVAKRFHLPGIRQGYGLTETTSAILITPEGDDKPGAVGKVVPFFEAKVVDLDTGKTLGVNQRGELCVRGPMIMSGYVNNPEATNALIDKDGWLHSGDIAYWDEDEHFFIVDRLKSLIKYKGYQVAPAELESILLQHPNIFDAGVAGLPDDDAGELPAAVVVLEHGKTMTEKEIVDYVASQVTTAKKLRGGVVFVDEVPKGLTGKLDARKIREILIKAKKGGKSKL
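Assay system – cell-free luciferase reagent · Medium – PBS-based ATP solution · Dosing – test compounds dosed from 2 mM stocks in 100% DMSO · Timing – 10 min, room temperature · Technique – light output (luminescence) · Measure – luminescence gain marking luciferase activators · Controls – No-ATP low control, compound-free enzyme-plus-ATP high control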
FLuc inh counter – firefly luciferase enzyme inhibitors, primary screen, artefact control for luciferase-based inhibitor screens, biochemical, luminescence, ATPLite; 10 min; inhibition, % at 10 µM; actives 1.5% (n = 200,000); AID 1006, 2008;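 active = inhibition above about 50% when tested at 10 µM, limit read from the data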
PPC-1+TRAIL kill – compounds killing PPC-1 cancer cells with TRAIL present, primary screen, TRAIL potentiator project, ATPLite luminescence, uHTS; PPC-1 cells + TRAIL, ATPLite viability luminescence; cell killing (% activity), % at 4 µM or 5 µM; actives 0.41% (n = 220,000); AID 1443, 2008;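 active = cell killing above 50% in the first pass at 4 µM, then a duplicate retest at 5 µM averaging 50% or more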;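 also: plate controls were cells with TRAIL plus DMSO for no effect and medium-only wells lacking cells for full effect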
TRAIL sens C8 – viability loss with TRAIL in NB7+C8 cells, primary screen, TRAIL sensitizer project, cell-based, ATPlite luminescence. actives 1% (n = 360,000). inhibition (viability loss, TRAIL sensitization), % at 10 µM;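 active = compounds causing at least 50% loss of cell viability in the single-dose screen, relative to plate controls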
* = called active by the depositor; . = not tested or not shown. Most compounds without a hit are left out; they make up all but 1.5% or so of the library.

SMILES	FLuc stim CS	FLuc inh counter	PPC-1+TRAIL kill	TRAIL sens C8
COc1ccc(OC)c(Nc2nc(N)nc(CCl)n2)c1	.	.	4	92*
COc1ccc(NC(=O)c2cc(C3CCCCN3S(=O)(=O)c3c(C)noc3C)on2)c(C)c1 (stereo unspecified)	.	.	.	-10
CCn1c2ccccc2c2cc(NC(=O)CN(C)CC(=O)Nc3ccc(N4CCOCC4)cc3)ccc21	1.1	-5	7	-8
O=C1/C(=C/c2cccnc2)CCC/C1=C\c1cccnc1	1	3	82*	.
CC(Sc1nnc(C(C)Oc2ccccc2F)o1)C(=O)NCc1ccc2c(c1)OCO2 (stereo unspecified)	.	.	.	2
COc1cccc(CNC(=O)c2cccc(NC(=O)C3=C(C)OCCS3)c2)c1	.	.	.	5
O=C(O)c1cccc(COc2ccccc2Cl)c1	0.4	63*	25	34
COc1ccc(/C=C2/SC(=O)NC2=O)cc1	0.5	54*	14	19
COc1ccc(-c2cc(=O)c3ccccc3n2C)cc1	1	-2	16	40
COc1cccc(C(=O)O/N=C(\N)c2ccncc2)c1OC	0.9	13	12	5
O=C(NCc1ccc(Cl)cc1)C1CCN(C(=O)c2ccc(Cl)cc2)CC1	.	.	.	1
CCOC(=O)c1cc(C)sc1NC(=O)CSC1=NCCS1	.	.	.	13
Nc1nc(SCc2cccnc2)c2ncn(C3OC(CO)C(O)C3O)c2n1 (stereo unspecified)	.	.	.	2
COC(=O)c1ccccc1NC1=C/C(=N\S(=O)(=O)c2cccs2)c2ccccc2C1=O	0.9	10	4	80*
Nc1nc(N)c2c(ccc3nccc32)[nH]1	.	.	40	80*
O=S(=O)(Nc1cc(Sc2cccc3cccnc23)c(O)c2ccccc12)c1ccccc1	1.1	-6	70*	.
CC(C)(C)c1ccc(C(=O)Nc2ccc(Cl)cc2)cc1	0.7	26	22	20
Cc1ccc(NC(=O)c2ccc(N/N=C/c3cccc(O)c3)c([N+](=O)[O-])c2)cc1	1	-1	53*	44
O=C(N/N=C\c1ccc(F)cc1)c1ccc(F)cc1	0.4	58*	45	14
O=C(N/N=C/c1ccccc1Cl)c1ccc(F)cc1	0.2	78*	29	45
O=C(COC(=O)c1ccco1)Nc1ccc2c(c1)OCCO2	0.3	69*	30	2
Nc1ccc(-c2cnc(-c3ccc(N)cc3)nc2)cc1	0.3	74*	-10	73*
O=C(CCCc1c[nH]c2ccccc12)NCc1ccccc1C(F)(F)F	.	.	.	-12
O=C(O)c1ccc(N/N=C/c2ccc3c(c2)OCO3)cc1	0.4	61*	4	31
Cc1onc(-c2c(F)cccc2Cl)c1C(=O)ONC(=O)c1ccccc1	.	.	-5	19
SMILES	FLuc stim CS	FLuc inh counter	PPC-1+TRAIL kill	TRAIL sens C8
CCOc1cc(C2NN=C(c3ccc(C)cc3)S2)ccc1O (stereo unspecified)	0.8	21	18	39
COc1ccc(-n2c(C)cc(-c3cn4cccc(C)c4n3)c2C)cc1	1.1	-6	6	-5
C/C(=N\OC(=O)c1c(-c2c(F)cccc2Cl)noc1C)c1nccs1	1	-3	25	-4
Clc1ccc(-c2nc3n(n2)Cc2ccccc2-3)cc1	0.4	58*	22	59*
O=C(/C=C/c1ccccc1)Nc1ccc2c(c1)C(=O)NC2=O	0.9	12	28	50*
Cc1ccc(C(=O)Nc2nc3ccc(S(C)(=O)=O)cc3s2)s1	0.3	65*	48	42
COc1cccc(NC(=O)CCC2CCN(C(=O)c3ccc(C(C)=O)s3)CC2)c1	.	.	.	-13
CCCCCCCC(=O)Nc1ccc(C(=O)N/N=C/c2cccc([N+](=O)[O-])c2)cc1	1.1	-8	20	57*
O=C(N/N=C/c1ccc2c(c1)OCO2)c1cccc2ccccc12	.	.	.	27
O=C(Nc1nnc(-c2cc(Cl)ccc2Cl)o1)c1ccco1	.	.	.	52*
COc1ccc(C(=O)N2CCC(C)(C(=O)O)C2)c(OC)c1 (stereo unspecified)	.	.	.	1
CN(C)c1ccc(C=Nc2ccccc2C(N)=O)cc1	0.1	89*	80*	85*
c1ccc(CSc2ccc(-c3cccs3)nn2)nc1	0.7	34	22	13
Fc1ccc(-n2nnc(-c3cccnc3)n2)cc1	0.8	15	28	-1
c1ccc(Nc2nnc(-c3cccnc3)s2)cc1	.	.	.	53*
C#CCN(C[C@@H]1[C@@H](OC(=O)NCc2ccco2)[C@@H](OC(=O)NCc2ccco2)Cn2c(=O)ccc(=O)n21)S(=O)(=O)c1ccc(C)cc1	.	.	.	15
Cc1ccnc(NC(=O)c2ccc(OCC3CCCO3)cc2)c1 (stereo unspecified)	.	.	.	91*
CCC[C@H](CN[C@@H](CNC)[C@H](C)CC)NCCc1cc(C(F)(F)F)cc(C(F)(F)F)c1	.	.	.	88*
CS/C(N)=N/N=C/c1cc(C)ccc1O	.	.	39	64*
CC1(C)N=C(N)N=C(N)N1c1cccc(CC(=O)Nc2ccccc2)c1	.	.	.	78*
O=C(N/N=C/c1ccccc1O)c1ccc2c(c1)OCO2	.	.	.	45
O=C(N=Nc1c(O)[nH]c2ccccc12)c1ccco1	0.2	75*	32	47
CC(C)c1ccc(OCc2cccc(C(=O)N/N=C/c3cccnc3)c2)cc1	0.6	42	64*	53*
c1cncc(CSc2ccc(-c3ccc4c(c3)OCO4)nn2)c1	0.5	53*	2	11
COc1ccc2oc(C(=O)OCC(=O)N3CCN(S(=O)(=O)c4ccc(C)cc4)CC3)c(C)c2c1	.	.	.	4
SMILES	FLuc stim CS	FLuc inh counter	PPC-1+TRAIL kill	TRAIL sens C8
CN(C)c1ccc(N=Nc2nc3ccccc3n2C)cc1	.	.	5	95*
CCOc1cccc2cc(-c3nnc(NCc4ccco4)s3)c(=O)oc12	0.9	14	14	55*
CN=C1S/C(=C\c2cc(C)n(-c3ccccc3F)c2C)C(=O)N1C	0.2	82*	40	55*
O=c1c2ccccc2nc(N/N=C/c2ccc(O)cc2)n1O	0.1	94*	2	62*
CC(=O)Nc1ccc(Nc2nc3ccccc3n3cnnc23)cc1	.	.	.	10
Oc1ccc2ccccc2c1/C=N/Nc1nnc(-c2ncc[nH]2)c2ccccc12	0.8	16	-4	21
CNc1ncnc(Sc2nc(N)nc3nc[nH]c23)c1[N+](=O)[O-]	.	.	.	74*
CCc1ccc(NC2=CC(=O)C(=O)c3ccccc32)cc1	.	.	.	93*
COc1ccc(/C=C2/SC(=S)N(n3c(C)ccc3C)C2=O)cc1	1	2	27	62*
CCN(CC)S(=O)(=O)c1cccc(-c2nc3n(n2)Cc2ccccc2-3)c1	0.9	7	2	-4
CN(C)c1ccc(/C=N\NC(=O)c2csnn2)cc1	0.4	60*	35	26
CN(C)CCN(CC1CCCN(Cc2ccccc2F)C1)C(=O)c1ccc(Cl)cc1 (stereo unspecified)	.	.	.	1
Oc1c(CN2CCOCC2)cc(COCc2ccccc2)c2cccnc12	1.1	-5	55*	53*
